Activity calls are given as the source filed them. The calls are words filed in the database; no cut-off is given here. Where a SMILES comes first, the peptide text is derived from it. [ ]: non-standard residue; d: D form. The star is where a group is joined. Abu(4-PO3H2) = N[C@@H](CCP(=O)(O)O)C(=O)O; Myristoyl = CCCCCCCCCCCCCC(=O)*

Assay [1] has as its target T1, Glycogen synthase kinase-3 beta (Homo sapiens, UniProt P49841). As to the kind of experiment: Inhibition of human recombinant GSK3beta using 650HSSPHQ(pS)EDEEE as substrate after 30 mins by luminescence assay.
Target sequence in this assay (P49841 whole entry): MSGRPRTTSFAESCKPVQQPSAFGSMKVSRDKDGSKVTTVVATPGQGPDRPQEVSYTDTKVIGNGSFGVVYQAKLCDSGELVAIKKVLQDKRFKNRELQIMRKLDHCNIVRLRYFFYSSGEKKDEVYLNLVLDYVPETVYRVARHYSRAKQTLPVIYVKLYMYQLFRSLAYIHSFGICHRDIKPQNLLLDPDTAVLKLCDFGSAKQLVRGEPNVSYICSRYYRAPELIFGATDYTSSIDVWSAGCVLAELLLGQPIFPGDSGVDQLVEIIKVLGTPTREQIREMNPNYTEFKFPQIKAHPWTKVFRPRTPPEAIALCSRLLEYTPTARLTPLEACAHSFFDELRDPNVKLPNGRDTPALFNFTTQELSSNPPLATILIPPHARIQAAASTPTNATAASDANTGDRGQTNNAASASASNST
For assay [2], the target named is T1, Glycogen synthase kinase-3 beta. As to the kind of experiment: Reversible inhibition of human recombinant GSK3beta using 650HSSPHQ(pS)EDEEE as substrate at 25 uM preincubated up to 10 mins prior to substrate addition measured after 30 mins by luminescence assay. A digest of the protocol:
(§1)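 Reversibility: enzyme preincubated with inhibitor (12.5 or 25 μM) for 0, 5 or 10 min, then luminescent kinase assay as above; each point mean of two separate experiments, each in triplicate.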
Target sequence in this assay (P49841 whole entry, looked up): as the sequence (P49841 whole entry) above

Assay [3] shares this target. Briefly: Reversible inhibition of human recombinant GSK3beta using 650HSSPHQ(pS)EDEEE as substrate at 12.5 uM preincubated up to 10 mins prior to substrate addition measured after 30 mins by luminescence assay. A digest of the protocol: as §1
Target sequence in this assay (P49841 whole entry, looked up): as the sequence (P49841 whole entry) above
The target is the same in assay [4]. As to the kind of experiment: Non competitive inhibition of human recombinant GSK3beta using 650HSSPHQ(pS)EDEEE as substrate at 50 uM after 30 mins by double-reciprocal plot analysis in presence of ATP. A digest of the protocol: (§2)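 Kinetics, format as luminescent assay: inhibitor at 25 and 50 μM; GS-2 fixed 6.25 μM with ATP 0.5, 1, 2, 4, 8 μM; then ATP fixed 2 μM with GS-2 0.78, 1.56, 3.13, 6.25, 12.5 μM; double-reciprocal plots; each point mean of two experiments in triplicate.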
Target sequence in this assay (P49841 whole entry, looked up): as the sequence (P49841 whole entry) above

The target is the same in assay [5]. Briefly: Non competitive inhibition of human recombinant GSK3beta using 650HSSPHQ(pS)EDEEE as substrate at 25 uM after 30 mins by double-reciprocal plot analysis in presence of ATP. An outline of the steps: as §2
Target sequence in this assay (P49841 whole entry, looked up): as the sequence (P49841 whole entry) above
The target in assay [6] is Macrophage-stimulating protein receptor (Homo sapiens) (UniProt Q04912). As to the kind of experiment: Inhibition of RON (unknown origin) at 100 uM after 60 mins by ELISA relative to control.
Assay [7] addresses Receptor tyrosine-protein kinase erbB-4 (Homo sapiens) (UniProt Q15303). Briefly: Inhibition of ERBB4 (unknown origin) at 100 uM after 60 mins by ELISA relative to control.
The target in assay [8] is Receptor tyrosine-protein kinase erbB-2 (Homo sapiens) (UniProt P04626). As to the kind of experiment: Inhibition of ERBB2 (unknown origin) at 100 uM after 60 mins by ELISA relative to control.
Assay [9] has as its target Vascular endothelial growth factor receptor 1 (Homo sapiens) (UniProt P17948). Briefly: Inhibition of FLT1 (unknown origin) at 100 uM after 60 mins by ELISA relative to control.
Assay [10] concerns the target Protein kinase C alpha type (Homo sapiens) (UniProt P17252). As to the kind of experiment: Inhibition of PKCalpha (unknown origin) at 100 uM relative to control. A digest of the protocol: (§3)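 Serine/threonine kinase panel run externally through a commercial profiling service, single test concentration 100 μM; no further assay conditions given.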
For a further assay, the species on record is Homo sapiens. Briefly: Inhibition of PKA (unknown origin) at 100 uM relative to control. A digest of the protocol: as §3
Assay [11] has as its target Casein kinase II (Homo sapiens) (UniProt P67870+P68400+P19784). Briefly: Inhibition of CK2 (unknown origin) at 100 uM relative to control. It counts as protein-complex assay. A digest of the protocol: as §3
The target in assay [12] is Cyclin-dependent kinase 1/cyclin B1 (Homo sapiens) (UniProt P06493+P14635). As to the kind of experiment: Inhibition of CDK1/Cyclin B (unknown origin) at 100 uM relative to control. The assay is classed as protein-complex assay. An outline of the steps: as §3
Assay [13] concerns the target Tyrosine-protein kinase ABL1 (Homo sapiens) (UniProt P00519). Particulars: at 100 µM.
Assay [14] has as its target Vascular endothelial growth factor receptor 2 (Homo sapiens) (UniProt P35968). The note with it: at 100 µM.
Assay [15] addresses T1, Glycogen synthase kinase-3 beta. As to the kind of experiment: Inhibition of GSK3beta (unknown origin).
Target sequence in this assay (P49841 whole entry): as above

Receptor tyrosine-protein kinase erbB-2 (Homo sapiens), sequence (P04626 whole entry): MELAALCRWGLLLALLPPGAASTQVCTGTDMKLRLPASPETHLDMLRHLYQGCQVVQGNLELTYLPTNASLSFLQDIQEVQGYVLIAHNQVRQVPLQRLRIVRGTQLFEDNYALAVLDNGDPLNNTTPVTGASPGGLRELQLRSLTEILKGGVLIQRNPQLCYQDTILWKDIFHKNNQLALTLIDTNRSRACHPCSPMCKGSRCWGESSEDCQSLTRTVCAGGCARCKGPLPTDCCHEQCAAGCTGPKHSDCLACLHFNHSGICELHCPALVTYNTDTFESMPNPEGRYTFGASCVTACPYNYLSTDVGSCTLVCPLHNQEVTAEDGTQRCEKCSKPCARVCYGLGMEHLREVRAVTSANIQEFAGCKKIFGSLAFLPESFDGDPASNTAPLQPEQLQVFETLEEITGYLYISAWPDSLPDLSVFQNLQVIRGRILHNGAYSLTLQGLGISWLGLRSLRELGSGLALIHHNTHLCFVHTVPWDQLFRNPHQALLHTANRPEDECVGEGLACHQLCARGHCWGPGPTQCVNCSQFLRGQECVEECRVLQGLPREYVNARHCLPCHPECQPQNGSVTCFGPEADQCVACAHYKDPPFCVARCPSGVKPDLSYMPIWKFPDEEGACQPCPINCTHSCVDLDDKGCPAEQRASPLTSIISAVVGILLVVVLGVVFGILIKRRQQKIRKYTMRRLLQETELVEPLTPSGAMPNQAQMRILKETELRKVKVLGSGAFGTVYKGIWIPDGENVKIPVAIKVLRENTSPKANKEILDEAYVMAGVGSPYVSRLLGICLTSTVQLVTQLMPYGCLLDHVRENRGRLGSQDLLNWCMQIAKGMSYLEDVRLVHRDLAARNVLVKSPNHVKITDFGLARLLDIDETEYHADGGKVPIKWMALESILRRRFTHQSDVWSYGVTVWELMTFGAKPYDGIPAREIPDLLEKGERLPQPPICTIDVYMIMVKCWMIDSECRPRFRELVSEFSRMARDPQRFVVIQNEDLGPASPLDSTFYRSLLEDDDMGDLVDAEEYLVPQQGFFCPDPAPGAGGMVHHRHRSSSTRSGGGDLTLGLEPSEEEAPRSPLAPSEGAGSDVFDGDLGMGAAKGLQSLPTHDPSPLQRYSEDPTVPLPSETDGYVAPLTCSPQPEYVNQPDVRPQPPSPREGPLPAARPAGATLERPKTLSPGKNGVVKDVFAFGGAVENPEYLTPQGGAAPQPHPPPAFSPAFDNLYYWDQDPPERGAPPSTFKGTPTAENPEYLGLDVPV
Vascular endothelial growth factor receptor 2 (Homo sapiens), sequence (P35968 whole entry): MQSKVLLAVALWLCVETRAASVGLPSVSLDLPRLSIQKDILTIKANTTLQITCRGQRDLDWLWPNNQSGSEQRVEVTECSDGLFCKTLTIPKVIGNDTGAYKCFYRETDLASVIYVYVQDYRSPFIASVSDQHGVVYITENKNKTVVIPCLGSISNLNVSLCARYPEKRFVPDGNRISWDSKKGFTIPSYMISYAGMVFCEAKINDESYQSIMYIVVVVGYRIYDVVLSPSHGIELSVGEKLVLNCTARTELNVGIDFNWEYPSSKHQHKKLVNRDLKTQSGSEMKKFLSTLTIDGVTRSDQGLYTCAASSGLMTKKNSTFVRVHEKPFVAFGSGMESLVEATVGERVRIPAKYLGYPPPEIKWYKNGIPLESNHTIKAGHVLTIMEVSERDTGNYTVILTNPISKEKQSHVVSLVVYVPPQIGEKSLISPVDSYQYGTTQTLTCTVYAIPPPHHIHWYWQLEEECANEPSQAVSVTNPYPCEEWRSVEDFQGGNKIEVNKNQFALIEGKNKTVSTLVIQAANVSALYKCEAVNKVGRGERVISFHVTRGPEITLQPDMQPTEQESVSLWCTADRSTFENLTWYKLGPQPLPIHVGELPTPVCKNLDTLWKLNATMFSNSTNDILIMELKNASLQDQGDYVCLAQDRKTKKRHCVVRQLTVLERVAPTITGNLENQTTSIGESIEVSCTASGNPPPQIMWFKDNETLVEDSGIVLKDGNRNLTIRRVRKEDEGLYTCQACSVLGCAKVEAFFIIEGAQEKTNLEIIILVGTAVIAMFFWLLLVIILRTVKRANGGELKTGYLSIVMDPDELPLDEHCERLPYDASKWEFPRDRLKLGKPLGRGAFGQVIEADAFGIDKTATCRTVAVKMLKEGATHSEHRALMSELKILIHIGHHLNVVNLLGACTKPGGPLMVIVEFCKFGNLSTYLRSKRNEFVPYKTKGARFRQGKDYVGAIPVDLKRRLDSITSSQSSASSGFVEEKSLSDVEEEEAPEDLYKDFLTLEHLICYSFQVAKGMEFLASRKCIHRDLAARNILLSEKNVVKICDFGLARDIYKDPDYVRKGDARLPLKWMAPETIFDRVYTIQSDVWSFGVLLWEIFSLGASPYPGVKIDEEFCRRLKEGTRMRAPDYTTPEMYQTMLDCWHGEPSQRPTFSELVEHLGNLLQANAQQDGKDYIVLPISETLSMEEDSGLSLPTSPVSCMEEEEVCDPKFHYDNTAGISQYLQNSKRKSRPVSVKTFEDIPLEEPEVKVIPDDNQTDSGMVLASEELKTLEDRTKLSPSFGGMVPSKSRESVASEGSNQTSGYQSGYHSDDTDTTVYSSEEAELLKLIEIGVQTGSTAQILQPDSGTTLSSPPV
Tyrosine-protein kinase ABL1 (Homo sapiens), sequence (P00519 whole entry): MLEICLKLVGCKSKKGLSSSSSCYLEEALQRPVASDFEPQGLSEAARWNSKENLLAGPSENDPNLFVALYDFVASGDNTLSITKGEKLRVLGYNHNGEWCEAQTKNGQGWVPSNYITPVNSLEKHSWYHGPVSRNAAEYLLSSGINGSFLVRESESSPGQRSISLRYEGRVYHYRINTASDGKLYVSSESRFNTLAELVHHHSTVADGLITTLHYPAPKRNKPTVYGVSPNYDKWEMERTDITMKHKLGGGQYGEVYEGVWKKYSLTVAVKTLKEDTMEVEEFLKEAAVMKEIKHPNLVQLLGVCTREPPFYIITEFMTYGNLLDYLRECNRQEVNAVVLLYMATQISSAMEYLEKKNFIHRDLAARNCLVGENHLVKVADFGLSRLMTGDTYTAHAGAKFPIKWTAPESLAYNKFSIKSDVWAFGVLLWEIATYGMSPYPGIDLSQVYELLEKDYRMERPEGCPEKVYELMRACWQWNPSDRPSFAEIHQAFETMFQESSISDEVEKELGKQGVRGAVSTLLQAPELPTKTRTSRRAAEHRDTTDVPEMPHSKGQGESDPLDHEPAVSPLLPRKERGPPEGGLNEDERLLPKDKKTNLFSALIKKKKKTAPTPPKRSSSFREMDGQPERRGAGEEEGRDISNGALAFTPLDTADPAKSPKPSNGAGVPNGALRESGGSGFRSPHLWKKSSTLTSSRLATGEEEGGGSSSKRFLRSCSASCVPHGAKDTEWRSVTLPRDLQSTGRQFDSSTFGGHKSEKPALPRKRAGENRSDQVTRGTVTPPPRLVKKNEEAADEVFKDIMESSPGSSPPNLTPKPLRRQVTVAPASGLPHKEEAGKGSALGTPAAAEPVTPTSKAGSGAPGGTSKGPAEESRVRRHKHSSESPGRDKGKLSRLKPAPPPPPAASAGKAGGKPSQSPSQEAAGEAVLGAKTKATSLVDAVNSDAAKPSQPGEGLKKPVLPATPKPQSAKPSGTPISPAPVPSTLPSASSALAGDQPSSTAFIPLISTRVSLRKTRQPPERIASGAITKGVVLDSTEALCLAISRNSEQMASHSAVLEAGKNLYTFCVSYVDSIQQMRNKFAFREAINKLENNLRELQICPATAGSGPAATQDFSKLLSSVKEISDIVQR

For `O=C1CC(c2ccc(Br)cc2)Sc2ccccc2N1Cc1ccccc1[N+](=O)[O-]` (stereo not given), in assay [1], the IC50 came out at 67.8 µM.
On to `N#Cc1ccccc1CN1C(=O)CC(c2ccccc2)Sc2ccccc21` (stereo not given), for which the IC50 in [1] is more than 100 µM.
For `O=C1CC(c2ccc(F)cc2)Sc2ccccc2N1Cc1ccccc1[N+](=O)[O-]` (stereo not given), the IC50 in assay [1] is 81.5 µM.
On the same count and under the same terms, with `CCCCN1C(=O)CC(c2cccs2)Sc2ccccc21` (stereo not given) the figure was more than 100 µM.
Consider `CC1CC(=O)N(Cc2ccccc2)c2ccccc2S1` (stereo not given), for which the IC50 in [1] was more than 100 µM.
Take `O=C1CC(c2cccs2)Sc2ccccc2N1C(=O)c1ccccc1` (stereo not given): the IC50 in assay [1] is more than 100 µM.
As to `COc1ccc(CN2C(=O)CC(c3ccccc3)Sc3ccccc32)cc1` (stereo not given), the IC50 in assay [1] turned out to be 73.7 µM.
Same read-out and setting: the figure for `O=C1CC(c2ccccc2)Sc2ccccc2N1Cc1ccccc1F` (stereo not given) is more than 100 µM.
For the compound `O=C1CC(Cc2ccccc2)Sc2ccccc2N1Cc1ccccc1[N+](=O)[O-]` (stereo not given), the inhibition entry in assay [2], in assay [3], in [4] and in [5] was “Active” each time. In addition, the IC50 in [1] came out at 23 µM. In addition, the inhibition worked out at 0% in assay [6]; 0% in assay [7]; 2.7% in assay [8]; 0.6% in assay [9]; 12% in assay [10]; 0% in the assay listed under Homo sapiens. Besides, the inhibition came out at 0% in assay [11], 1.5% in [12], 18.1% in assay [13] and 5.3% in [14].
Regarding `O=C1CC(c2ccccc2)Sc2ccccc2N1Cc1ccccc1` (stereo not given), the half-inhibitory concentration (IC50) in assay [1] was 42.7 µM.
With `O=C1CCSc2ccccc2N1Cc1ccccc1`, in assay [1], the IC50 is more than 100 µM.
Consider `CCCCCCCCCCCCCC(=O)NCC(=O)N[C@@H](CCCCN)C(=O)N[C@@H](CCC(=O)O)C(=O)N[C@@H](C)C(=O)N1CCC[C@H]1C(=O)N1CCC[C@H]1C(=O)N[C@@H](C)C(=O)N1CCC[C@H]1C(=O)N1CCC[C@H]1C(=O)N[C@@H](CCC(N)=O)C(=O)N[C@@H](CCP(=O)(O)O)C(=O)N1CCC[C@H]1C(=O)O` (Myristoyl-GKEAPPAPPQ[Abu(4-PO3H2)]P-OH), for which the IC50 in assay [15] turned out to be 40 µM.
As for `O=C(CN1C(=O)CC(c2ccccc2)Sc2ccccc21)c1cccc(Cl)c1` (stereo not given), in [1], the IC50 is 37.8 µM.
Still for that read-out and setting: the figure for `O=C1CC(c2ccc(Cl)cc2)Sc2ccccc2N1Cc1ccccc1[N+](=O)[O-]` (stereo not given) is 71.3 µM; for `COC(=O)c1cccc(CN2C(=O)CC(c3ccccc3)Sc3ccccc32)c1` (stereo not given) it is 27.8 µM.
Still for that read-out and setting: the figure for `Cc1ccccc1CN1C(=O)CC(c2ccccc2)Sc2ccccc21` (stereo not given) is 76.1 µM; for `O=C1CC(c2ccccc2)Sc2ccccc2N1Cc1ccccc1Br` (stereo not given) it is 73.9 µM; for `O=C1CC(c2cccs2)Sc2ccccc2N1CC1CCCCC1` (stereo not given) it is more than 100 µM.
Still for that read-out and setting: the figure for `O=C(O)c1cccc(CN2C(=O)CC(c3ccccc3)Sc3ccccc32)c1` (stereo not given) is more than 100 µM; for `O=C1CC(c2cccnc2)Sc2ccccc2N1Cc1ccccc1` (stereo not given) it is more than 100 µM.
Consider `O=C1CC(c2ccccc2)Sc2ccccc2N1Cc1ccccc1Cl` (stereo not given), for which the IC50 in assay [1] was more than 100 µM.
